Laboratory results published in ChEMBL document CHEMBL6109036, “Azo derivatives of monoterpenes as anti-Helicobacter pylori agents: from synthesis to structure-based target investigation” (RSC Med Chem, 2025).

What was measured:
Type in all cases: functional
Helicobacter pylori [1] = experiment: Bactericidal against Helicobacter pylori Clinical isolate F4 measured after 72 hrs of incubation under microaerophilic conditions by modified broth dilution method; details: read-out: MBC99.9
Summary of the method: (§1)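 H. pylori (NCTC 11637, F1, 23, F4). Wells with no visible growth in the MIC assay spotted (10 μL) onto Skirrow agar. Plates incubated 72 h at 37 °C, microaerophilic, 100% humidity. MBC = concentration killing 99.9% of the initial inoculum. Triplicate, on at least three different days.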

Helicobacter pylori [2] = experiment: Bactericidal activity against Helicobacter pylori NCTC 11637 measured after 72 hrs of incubation under microaerophilic conditions by modified broth dilution method; details: read-out: MBC99.9; summary of the method: as §1
Helicobacter pylori [3] = experiment: Bactericidal against Helicobacter pylori measured after 72 hrs of incubation under microaerophilic conditions by modified broth dilution method
Summary of the method: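 Wells with no visible growth in the MIC assay spotted (10 μL) onto Skirrow agar. Plates incubated 72 h at 37 °C, microaerophilic, 100% humidity. Triplicate, on at least three different days.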

Helicobacter pylori [4] = experiment: Bactericidal activity against Helicobacter pylori Clinical isolate 23 measured after 72 hrs of incubation under microaerophilic conditions by modified broth dilution method; details: read-out: MBC99.9; summary of the method: as §1
Helicobacter pylori [5] = experiment: Bactericidal activity against Helicobacter pylori Clinical isolate F1 measured after 72 hrs of incubation under microaerophilic conditions by modified broth dilution method; details: read-out: MBC99.9; summary of the method: as §1
Helicobacter pylori [6] = experiment: Anti-bacterial activity against Helicobacter pylori Clinical isolate 23 measured after 72 hrs incubation by modified broth dilution method
Helicobacter pylori [7] = experiment: Anti-bacterial activity against Helicobacter pylori NCTC 11637 measured after 72 hrs incubation by modified broth dilution method
Helicobacter pylori [8] = experiment: Anti-bacterial activity against Helicobacter pylori Clinical isolate F1 measured after 72 hrs incubation by modified broth dilution method
Helicobacter pylori [9] = experiment: Anti-bacterial activity against Helicobacter pylori Clinical isolate F4 measured after 72 hrs incubation by modified broth dilution method
Helicobacter pylori [10] = experiment: Anti-bacterial activity against Helicobacter pylori measured after 72 hrs incubation by modified broth dilution method

COc1ccc(/N=N/c2cc(C)c(O)cc2C(C)C)cc1
4 µg/mL: MBC (Helicobacter pylori [1]) | MBC (Helicobacter pylori [5]) | MIC (Helicobacter pylori [8]) | MIC (Helicobacter pylori [9]) | MIC50 (Helicobacter pylori [10])
8 µg/mL: MBC (Helicobacter pylori [2]) | MBC90 (Helicobacter pylori [3]) | MBC (Helicobacter pylori [4]) | MIC (Helicobacter pylori [6]) | MIC (Helicobacter pylori [7]) | MIC90 (Helicobacter pylori [10])

COc1ccc(/N=N/c2cc(C(C)C)c(OC(C)=O)cc2C)cc1
64 µg/mL: MBC (Helicobacter pylori [4]) | MIC (Helicobacter pylori [6]) | MIC (Helicobacter pylori [9]) | MIC50 (Helicobacter pylori [10])
128 µg/mL: MBC (Helicobacter pylori [1]) | MBC (Helicobacter pylori [2]) | MBC90 (Helicobacter pylori [3]) | MBC (Helicobacter pylori [5]) | MIC (Helicobacter pylori [7]) | MIC (Helicobacter pylori [8]) | MIC90 (Helicobacter pylori [10])

Cc1cc(OC(=S)N(C)C)c(C(C)C)cc1/N=N/c1ccc([N+](=O)[O-])cc1
> 128 µg/mL: MBC (Helicobacter pylori [1]) | MBC (Helicobacter pylori [2]) | MBC (Helicobacter pylori [4]) | MBC (Helicobacter pylori [5]) | MIC (Helicobacter pylori [6]) | MIC (Helicobacter pylori [7]) | MIC (Helicobacter pylori [8]) | MIC (Helicobacter pylori [9]) | MIC50 (Helicobacter pylori [10]) | MIC90 (Helicobacter pylori [10])
>128 µg/mL: MBC90 (Helicobacter pylori [3])

C=CCc1cccc(OC)c1O
> 128 µg/mL: MBC (Helicobacter pylori [1]) | MBC (Helicobacter pylori [2]) | MBC (Helicobacter pylori [3]; Helicobacter pylori, read-out: MBC99.9) | MBC (Helicobacter pylori [4]) | MBC (Helicobacter pylori [5]) | MIC (Helicobacter pylori [6]) | MIC (Helicobacter pylori [7]) | MIC (Helicobacter pylori [8]) | MIC (Helicobacter pylori [9]) | MIC50 (Helicobacter pylori [10]) | MIC90 (Helicobacter pylori [10])

C=CCc1cc(/N=N/c2cccc3ccccc23)c(O)c(OC)c1
128 µg/mL: MBC (Helicobacter pylori [2]) | MIC (Helicobacter pylori [7])
>128 µg/mL: MBC90 (Helicobacter pylori [3])
> 128 µg/mL: MBC (Helicobacter pylori [1]) | MBC (Helicobacter pylori [4]) | MBC (Helicobacter pylori [5]) | MIC (Helicobacter pylori [6]) | MIC (Helicobacter pylori [8]) | MIC (Helicobacter pylori [9]) | MIC50 (Helicobacter pylori [10]) | MIC90 (Helicobacter pylori [10])

COc1cc(C=O)cc(/N=N/c2ccccc2Cl)c1O
16 µg/mL: MBC (Helicobacter pylori [5]) | MIC (Helicobacter pylori [8])
64 µg/mL: MBC (Helicobacter pylori [1]) | MBC (Helicobacter pylori [2]) | MBC90 (Helicobacter pylori [3]) | MBC (Helicobacter pylori [4]) | MIC (Helicobacter pylori [6]) | MIC (Helicobacter pylori [7]) | MIC (Helicobacter pylori [9]) | MIC50 (Helicobacter pylori [10]) | MIC90 (Helicobacter pylori [10])

C=CCc1cc(/N=N/c2cccc([N+](=O)[O-])c2)c(O)c(OC)c1
128 µg/mL: MBC (Helicobacter pylori [1]) | MBC (Helicobacter pylori [2]) | MBC (Helicobacter pylori [4]) | MIC (Helicobacter pylori [6]) | MIC (Helicobacter pylori [7]) | MIC (Helicobacter pylori [8]) | MIC (Helicobacter pylori [9]) | MIC50 (Helicobacter pylori [10])
> 128 µg/mL: MBC (Helicobacter pylori [5]) | MIC90 (Helicobacter pylori [10])
>128 µg/mL: MBC90 (Helicobacter pylori [3])

COc1ccc(/N=N/c2cc(C=O)cc(OC)c2O)cc1
>128 µg/mL: MBC90 (Helicobacter pylori [3])
64 µg/mL: MIC (Helicobacter pylori [8])
> 128 µg/mL: MBC (Helicobacter pylori [1]) | MBC (Helicobacter pylori [2]) | MBC (Helicobacter pylori [4]) | MIC (Helicobacter pylori [6]) | MIC (Helicobacter pylori [7]) | MIC (Helicobacter pylori [9]) | MIC50 (Helicobacter pylori [10]) | MIC90 (Helicobacter pylori [10])
128 µg/mL: MBC (Helicobacter pylori [5])

CC(=O)Oc1cc(C)c(/N=N/c2ccc([N+](=O)[O-])cc2)cc1C(C)C
> 128 µg/mL: MBC (Helicobacter pylori [1]) | MBC (Helicobacter pylori [2]) | MIC (Helicobacter pylori [7]) | MIC (Helicobacter pylori [9]) | MIC90 (Helicobacter pylori [10])
>128 µg/mL: MBC90 (Helicobacter pylori [3])
128 µg/mL: MBC (Helicobacter pylori [4]) | MBC (Helicobacter pylori [5]) | MIC (Helicobacter pylori [6]) | MIC (Helicobacter pylori [8]) | MIC50 (Helicobacter pylori [10])

COc1ccc(/N=N/c2cc(C)c(O)c(/N=N/c3ccc(OC)cc3)c2C(C)C)cc1
>128 µg/mL: MBC90 (Helicobacter pylori [3])
> 128 µg/mL: MBC (Helicobacter pylori [1]) | MBC (Helicobacter pylori [2]) | MBC (Helicobacter pylori [4]) | MBC (Helicobacter pylori [5]) | MIC (Helicobacter pylori [6]) | MIC (Helicobacter pylori [7]) | MIC (Helicobacter pylori [8]) | MIC (Helicobacter pylori [9]) | MIC50 (Helicobacter pylori [10]) | MIC90 (Helicobacter pylori [10])

CC[C@H]1OC(=O)[C@H](C)[C@@H](O[C@H]2C[C@@](C)(OC)[C@@H](O)[C@H](C)O2)[C@H](C)[C@@H](O[C@@H]2O[C@H](C)C[C@H](N(C)C)[C@H]2O)[C@](C)(OC)C[C@@H](C)C(=O)[C@H](C)[C@@H](O)[C@]1(C)O [CLARITHROMYCIN]
256 µg/mL: MBC (Helicobacter pylori [1]) | MIC90 (Helicobacter pylori [10])
> 256 µg/mL: MIC (Helicobacter pylori [9])
8 µg/mL: MBC (Helicobacter pylori [5])
4 µg/mL: MIC (Helicobacter pylori [8])
0.064 µg/mL: MBC (Helicobacter pylori [2]) | MBC (Helicobacter pylori [4]) | MIC (Helicobacter pylori [6]) | MIC (Helicobacter pylori [7]) | MIC50 (Helicobacter pylori [10])
